Measurements: ChEMBL document CHEMBL3124924, “Bifunctional ethyl 2-amino-4-methylthiazole-5-carboxylate derivatives: synthesis and in vitro biological evaluation as antimicrobial and anticancer agents” (2014)
≈ marks a conversion by molar mass, not a printed value.

Columns and labels:
Type in all cases: functional
NCI-H522 = experiment: Cytotoxicity against human NCI-H522 cells assessed as growth inhibition at 10 uM after 48 hrs by SRB assay; conditions: NCI-H522, 48 h, read-out: GI
Procedure, shortened: (§1)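 NCI-60 one-dose primary screen run by the NCI Drug Evaluation Branch across the full 60-line panel. Single high-dose treatment with 48 h continuous drug exposure. Cell growth estimated by sulforhodamine B protein staining. Results given as percent growth of treated cells and expressed as percentage growth inhibition.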

Bacillus spizizenii [1] = experiment: Bactericidal activity against Bacillus subtilis ATCC 6633 after 18 hrs; conditions: ATCC 6633, 18 h
Procedure, shortened: (§2)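 Continuation of the broth-dilution MIC test. A loopful from each tube without visible growth spread on a quarter of a Mueller-Hinton agar plate and incubated 18 h. Lowest concentration giving no growth on subculture taken as the MBC.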

Candida albicans = experiment: Antifungal activity against Candida albicans ATCC 10231 assessed as growth inhibition at 1 mg/mL after 48 hrs by agar-cup diffusion method; conditions: ATCC 10231, 48 h, read-out: DIZ
Procedure, shortened: (§3)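 Agar-cup diffusion: 1 mL of 6 h broth culture seeded per 100 mL molten sterile agar at 45 °C and poured into plates. 8 mm cups cut, each filled with 0.1 mL of 1 mg/mL test solution. Incubated 37 °C for 24 h, 48 h for C. albicans. DMSO control per organism. Inhibition zone diameter in mm, mean of three measurements.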

SN12C = experiment: Cytotoxicity against human SN12C cells assessed as growth inhibition at 10 uM after 48 hrs by SRB assay; conditions: read-out: GI; procedure, shortened: as §1
Bacillus spizizenii [2] = experiment: Antibacterial activity against Bacillus subtilis ATCC 6633 assessed as growth inhibition at 1 mg/mL after 24 hrs by agar-cup diffusion method; conditions: ATCC 6633, 24 h, read-out: DIZ; procedure, shortened: as §3
SR = experiment: Cytotoxicity against human SR cells assessed as growth inhibition at 10 uM after 48 hrs by SRB assay; conditions: read-out: GI; procedure, shortened: as §1
A498 = experiment: Cytotoxicity against human A498 cells assessed as growth inhibition at 10 uM after 48 hrs by SRB assay; conditions: A498, 48 h, read-out: GI; procedure, shortened: as §1
MDA-MB-468 = experiment: Cytotoxicity against human MDA-MB-468 cells assessed as growth inhibition at 10 uM after 48 hrs by SRB assay; conditions: MDA-MB-468, 48 h, read-out: GI; procedure, shortened: as §1
Escherichia coli [3] = experiment: Bactericidal activity against Escherichia coli ATCC 25922 after 18 hrs; conditions: ATCC 25922, 18 h; procedure, shortened: as §2
Escherichia coli [4] = experiment: Antibacterial activity against Escherichia coli ATCC 25922 assessed as growth inhibition after 48 hrs by two-fold serial dilution assay; conditions: ATCC 25922, 48 h
Procedure, shortened: (§4)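 Twofold serial broth dilution run on compounds giving inhibition zones of 13 mm or more. Organisms pre-grown in suitable broth at 37 °C, 24 h for bacteria and 48 h for fungi. Dilution series 200, 100, 50, 25, 12.5, 6.25. Each 5 mL tube inoculated with 0.1 mL and incubated 37 °C for 48 h. Tubes scored for presence or absence of growth.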

MOLT-4 = experiment: Cytotoxicity against human MOLT4 cells assessed as growth inhibition at 10 uM after 48 hrs by SRB assay; conditions: MOLT-4, 48 h, read-out: GI; procedure, shortened: as §1
Staphylococcus aureus = experiment: Bactericidal activity against Staphylococcus aureus ATCC 6538 after 18 hrs; conditions: ATCC 6538, 18 h; procedure, shortened: as §2
NCI-H226 = experiment: Cytotoxicity against human NCI-H226 cells assessed as growth inhibition at 10 uM after 48 hrs by SRB assay; conditions: NCI-H226, 48 h, read-out: GI; procedure, shortened: as §1
UACC-62 = experiment: Cytotoxicity against human UACC62 cells assessed as growth inhibition at 10 uM after 48 hrs by SRB assay; conditions: UACC-62, 48 h, read-out: GI; procedure, shortened: as §1
HCT-15 = experiment: Cytotoxicity against human HCT15 cells assessed as growth inhibition at 10 uM after 48 hrs by SRB assay; conditions: HCT-15, 48 h, read-out: GI; procedure, shortened: as §1
SNB-75 = experiment: Cytotoxicity against human SNB75 cells assessed as growth inhibition at 10 uM after 48 hrs by SRB assay; conditions: SNB-75, 48 h, read-out: GI; procedure, shortened: as §1
HOP-92 = experiment: Cytotoxicity against human HOP92 cells assessed as growth inhibition at 10 uM after 48 hrs by SRB assay; conditions: HOP-92, 48 h, read-out: GI; procedure, shortened: as §1
Pseudomonas aeruginosa = experiment: Antibacterial activity against Pseudomonas aeruginosa ATCC 27853 assessed as growth inhibition at 1 mg/mL after 24 hrs by agar-cup diffusion method; conditions: ATCC 27853, 24 h, read-out: DIZ; procedure, shortened: as §3
HT-29 = experiment: Cytotoxicity against human HT-29 cells assessed as growth inhibition at 10 uM after 48 hrs by SRB assay; conditions: HT-29, 48 h, read-out: GI; procedure, shortened: as §1
HCT-116 = experiment: Cytotoxicity against human HCT116 cells assessed as growth inhibition at 10 uM after 48 hrs by SRB assay; conditions: HCT-116, 48 h, read-out: GI; procedure, shortened: as §1
SW-620 = experiment: Cytotoxicity against human SW620 cells assessed as growth inhibition at 10 uM after 48 hrs by SRB assay; conditions: SW-620, 48 h, read-out: GI; procedure, shortened: as §1
Bacillus spizizenii [5] = experiment: Antibacterial activity against Bacillus subtilis ATCC 6633 assessed as growth inhibition after 48 hrs by two-fold serial dilution assay; conditions: ATCC 6633, 48 h; procedure, shortened: as §4
SK-MEL-2 = experiment: Cytotoxicity against human SK-MEL-2 cells assessed as growth inhibition at 10 uM after 48 hrs by SRB assay; conditions: SK-MEL-2, 48 h, read-out: GI; procedure, shortened: as §1
IGROV-1 = experiment: Cytotoxicity against human IGROV1 cells assessed as growth inhibition at 10 uM after 48 hrs by SRB assay; conditions: IGROV-1, 48 h, read-out: GI; procedure, shortened: as §1
HCC 2998 = experiment: Cytotoxicity against human HCC2998 cells assessed as growth inhibition at 10 uM after 48 hrs by SRB assay; conditions: HCC 2998, 48 h, read-out: GI; procedure, shortened: as §1
U-251 = experiment: Cytotoxicity against human U251 cells assessed as growth inhibition at 10 uM after 48 hrs by SRB assay; conditions: U-251, 48 h, read-out: GI; procedure, shortened: as §1
T47D = experiment: Cytotoxicity against human T47D cells assessed as growth inhibition at 10 uM after 48 hrs by SRB assay; conditions: read-out: GI; procedure, shortened: as §1
SF-268 = experiment: Cytotoxicity against human SF268 cells assessed as growth inhibition at 10 uM after 48 hrs by SRB assay; conditions: SF-268, 48 h, read-out: GI; procedure, shortened: as §1
NCI-H322M = experiment: Cytotoxicity against human NCI-H322M cells assessed as growth inhibition at 10 uM after 48 hrs by SRB assay; conditions: read-out: GI; procedure, shortened: as §1
MCF7 = experiment: Cytotoxicity against human MCF7 cells assessed as growth inhibition at 10 uM after 48 hrs by SRB assay; conditions: MCF7, 48 h, read-out: GI; procedure, shortened: as §1
K562 = experiment: Cytotoxicity against human K562 cells assessed as growth inhibition at 10 uM after 48 hrs by SRB assay; conditions: K562, 48 h, read-out: GI; procedure, shortened: as §1
[6] = Cytotoxicity against human NCI-ADR-RES cells assessed as growth inhibition at 10 uM after 48 hrs by SRB assay; conditions: read-out: GI; procedure, shortened: as §1

SMILES	inhibition of growth at 10 µM (NCI-H522) [%]	MBC (Bacillus spizizenii [1]) [µg/mL]	zone of inhibition at 1000 µg/mL (Candida albicans) [mm]	inhibition of growth at 10 µM (SN12C) [%]	zone of inhibition at 1000 µg/mL (Bacillus spizizenii [2]) [mm]	inhibition of growth at 10 µM (SR) [%]	inhibition of growth at 10 µM (A498) [%]	inhibition of growth at 10 µM (MDA-MB-468) [%]	MBC (Escherichia coli [3]) [µg/mL]	MIC (Escherichia coli [4]) [µg/mL]	inhibition of growth at 10 µM (MOLT-4) [%]	MBC (Staphylococcus aureus) [µg/mL]	inhibition of growth at 10 µM (NCI-H226) [%]	inhibition of growth at 10 µM (UACC-62) [%]	inhibition of growth at 10 µM (HCT-15) [%]	inhibition of growth at 10 µM (SNB-75) [%]	inhibition of growth at 10 µM (HOP-92) [%]	zone of inhibition at 1000 µg/mL (Pseudomonas aeruginosa) [mm]	inhibition of growth at 10 µM (HT-29) [%]	inhibition of growth at 10 µM (HCT-116) [%]	further results
CCOC(=O)c1sc(NS(=O)(=O)c2ccccc2)nc1C	< 10	100 (≈ 306 µM)	> 13	< 10	> 13	< 10	11.6	< 10	50 (≈ 153 µM)	50 (≈ 153 µM)	24.4	25 (≈ 76.6 µM)	< 10	< 10	< 10	3.91	< 10	> 13	< 10	43.1	inhibition of growth at 10 µM (SW-620): < 10%; MIC (Bacillus spizizenii [5]): 100 µg/mL (≈ 306 µM); inhibition of growth at 10 µM (SK-MEL-2): 97.5%; inhibition of growth at 10 µM (IGROV-1): 93.1%; inhibition of growth at 10 µM (HCC 2998): 72.5%; inhibition of growth at 10 µM (U-251): < 10%; inhibition of growth at 10 µM (T47D): < 10%; inhibition of growth at 10 µM (SF-268): < 10%; inhibition of growth at 10 µM (NCI-H322M): < 10%; inhibition of growth at 10 µM (MCF7): < 10%; inhibition of growth at 10 µM (K562): < 10%; inhibition of growth at 10 µM [6]: < 10%
Cc1nc(NC(=O)Nc2ccccc2)sc1C(=O)NN	63.4	25 (≈ 85.8 µM)	> 13	< 10	> 13	25.8	3.17	< 10	12.5 (≈ 42.9 µM)	12.5 (≈ 42.9 µM)	< 10	12.5 (≈ 42.9 µM)	2.53	11.9	9.63	< 10	< 10	> 13	< 10	10.5	inhibition of growth at 10 µM (SW-620): < 10%; MIC (Bacillus spizizenii [5]): 25 µg/mL (≈ 85.8 µM); inhibition of growth at 10 µM (SK-MEL-2): 37.8%; inhibition of growth at 10 µM (IGROV-1): < 10%; inhibition of growth at 10 µM (HCC 2998): 6.85%; inhibition of growth at 10 µM (U-251): < 10%; inhibition of growth at 10 µM (T47D): < 10%; inhibition of growth at 10 µM (SF-268): < 10%; inhibition of growth at 10 µM (NCI-H322M): 22%; inhibition of growth at 10 µM (MCF7): 2.96%; inhibition of growth at 10 µM (K562): < 10%; inhibition of growth at 10 µM [6]: 6.43%
